The text below walks through data of ChEMBL document CHEMBL3044850, “Synthesis and biological activities of novel pyrazole oxime derivatives containing a 2-chloro-5-thiazolyl moiety” (2008).

Each structure is given as a SMILES string. The source made the active and inactive calls. The rule behind the calls is not given here.

Type in all cases: functional
The test system of test [1] is Fusarium graminearum. The test can be described thus: Fungicidal activity against Fusarium graminearum assessed as growth inhibition at 50 ug/ml at 23 degC after 3 days. The note with it: for inhibition of growth at 50 µg/mL: 72 h, read-out: GI. Summed up: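 Mycelial growth test in agar plates with 50 µg/mL final compound (from 500 µg/mL solution diluted into medium). A 4 mm plug from active mycelium fringe is placed centrally and incubated at 23 °C. Diameter is read after 3 days against a sterile water plus medium blank, in triplicate. Inhibition I = [(C − T)/C] × 100%.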

Test [2] has as its system Cladosporium cucumerinum. The experiment in a line: Fungicidal activity against Cladosporium cucumerinum assessed as growth inhibition at 50 ug/ml at 23 degC after 3 days. The conditions noted are these: 72 h, read-out: GI. Summed up:
(§1)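 Test solutions were made at 500 µg/mL and mixed 1:9 with agar medium to give 50 µg/mL plates. A 4 mm plug from the edge of actively growing mycelium was placed at the plate centre and incubated at 23 °C. Colony diameter was measured after 3 days against a sterile water plus medium blank, in triplicate. Inhibition = [(C − T)/C] × 100%.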

The test system of test [3] is Tetranychus cinnabarinus. The test can be described thus: Insecticidal activity against Tetranychus cinnabarinus (carmine spider mite) in soybean tender shoots assessed as mortality at 0.2 mg/ml treated for 5 secs measured after 48 hr. Summed up: (§2)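 Insects held at 26 °C, 60% relative humidity, 14 h photoperiod. Acetone stock at 0.5 mg/mL is diluted with water containing TW-20. Soybean tender shoots bearing 60 insects are dipped for 5 s, drained, then kept under the same conditions. Mortality is scored after 48 h relative to untreated controls, in triplicate.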

The subject of test [4] is Botryosphaeria berengeriana. The experiment in a line: Fungicidal activity against Botryosphaeria berengeriana assessed as growth inhibition at 50 ug/ml at 23 degC after 3 days. The note with it: 72 h, read-out: GI. Summed up:
as §1

Test [5] concerns Aphis medicaginis. The experiment in a line: Insecticidal activity against Aphis medicaginis in soybean tender shoots assessed as mortality at 0.2 mg/ml treated for 5 secs measured after 48 hr. In short, it runs like this:
as §2

The subject of test [6] is Aphis medicaginis. The experiment in a line: Insecticidal activity against Aphis medicaginis in soybean tender shoots assessed as mortality at 0.5 mg/ml treated for 5 secs measured after 48 hr. Summed up:
as §2

In test [7] the test system is Alternaria solani. The experiment in a line: Fungicidal activity against Alternaria solani assessed as growth inhibition at 50 ug/ml at 23 degC after 3 days. The conditions noted are these: for inhibition of growth at 50 µg/mL: 72 h, read-out: GI. In short, it runs like this:
as §1

Test [8] concerns Cucumis sativus. The experiment in a line: Growth regulation of Cucumis sativus (cucumber) seeds assessed as rhizogenesis at 10 ug/ml at 24 degC after 3 days by cucumber cotyledon test. In short, it runs like this:
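Cucumber seeds (JINKE No. 4) were germinated in the dark at 24 °C for 3 days, and cotyledons of uniform size were selected. Sample in DMF (10 µg/mL) was sprayed onto filter paper and dried, then the paper was wetted with distilled water. Ten cotyledons were incubated in the dark at 24 °C for 3 days. Rhizogenesis was counted per 10 hypocotyls, in triplicate, with a distilled-water control and Student's t test.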

Test [9] relates to Mycosphaerella arachidis. The experiment in a line: Fungicidal activity against Mycosphaerella arachidis assessed as growth inhibition at 50 ug/ml at 23 degC after 3 days. The conditions noted are these: for inhibition of growth at 50 µg/mL: 72 h, read-out: GI. In short, it runs like this: as §1

For `Cn1nc(C(F)(F)F)c(/C=N/OCc2cnc(Cl)s2)c1Oc1ccc(F)cc1`, the inhibition of growth at 50 µg/mL in [1] was determined as 29%; in test [2] it was 53.4%; in test [4], 24.2%; in test [7], 26.9%; in [9], 67.2%. For the same molecule, the mortality at 200 µg/mL in test [3] was found to be 13.4%; in test [5], 75.3%. Moreover, the mortality at 500 µg/mL in [6] was 90.2%. The Activity in [8] stood at 28.6%.

As for `Cc1cccc(Oc2c(/C=N/OCc3cnc(Cl)s3)c(C(F)(F)F)nn2C)c1`, the inhibition of growth at 50 µg/mL in [1] stood at 33.6%; in test [2], 31.3%; in test [4], 45.3%; in test [7], 28%; in [9], 11.8%. The mortality at 200 µg/mL is 2.3% in test [3] and 82.4% in [5]. The mortality at 500 µg/mL in test [6] amounted to 93.1%. In [8], the Activity came to 22.7%.

Consider `Cn1nc(C(F)(F)F)c(/C=N/OCc2cnc(Cl)s2)c1Oc1ccc(Cl)cc1`, for which the inhibition of growth at 50 µg/mL in test [1] came to 36.3%; in test [2], 15.4%; in test [4], 32.1%; in test [9], 11.8%. Further, the mortality entry in [3] was “inactive”. In addition, the mortality at 200 µg/mL in test [5] turned out to be 84.4%. In test [6], the mortality at 500 µg/mL was found to be 92.3%. Further, in [7], the “growth inhibition (GI)” value is “inactive”. In test [8], the Activity was -34.3%.

In the case of `Cc1ccc(Oc2c(/C=N/OCc3cnc(Cl)s3)c(C(F)(F)F)nn2C)cc1C`, the inhibition of growth at 50 µg/mL in test [1] was 31.3%; in test [2], 8.9%; in [4] it was 26.2%; in test [7] it was 53.2%; in test [9], 32.9%. In addition, the mortality at 200 µg/mL was found to be 6.4% in test [3] and 61.4% in [5]. Moreover, the mortality at 500 µg/mL in test [6] is 71.2%. Also, the Activity in test [8] is listed as -23.8%.

`Cn1nc(C(F)(F)F)c(/C=N/OCc2cnc(Cl)s2)c1Oc1ccc(Br)cc1`: the inhibition of growth at 50 µg/mL in test [1] amounted to 41.6%; in test [2] it was 17.5%; in test [4], 32.9%; in test [7], 12.4%; in test [9] it was 9.2%. In addition, the mortality at 200 µg/mL in test [3] was found to be 4.3%; in test [5] it was 77.4%. In addition, in test [6], the mortality at 500 µg/mL turned out to be 90.4%. Besides, the Activity in test [8] came to 48.5%.

On to `Cn1nc(C(F)(F)F)c(/C=N/OCc2cnc(Cl)s2)c1Oc1ccccc1Cl`, for which the inhibition of growth at 50 µg/mL worked out at 24.6% in test [1], 23.7% in [2], 23.6% in test [4] and 12.6% in [9]. The values for the mortality at 200 µg/mL in test [3] and in test [5] were 6.2% and 46.1%, respectively. Also, the mortality at 500 µg/mL in test [6] came out at 59.3%. For the same molecule, the “growth inhibition (GI)” value in test [7] is “inactive”. In addition, in test [8], the Activity stood at 53.9%.

In the case of `Cn1nc(C(F)(F)F)c(/C=N/OCc2cnc(Cl)s2)c1Oc1ccccc1`, the inhibition of growth at 50 µg/mL stood at 22.4% in test [1]; 21.6% in [2]; 30.3% in test [4]; 65.6% in test [7]; 8.7% in [9]. Also, the mortality at 200 µg/mL in test [3] was 11.2%; in [5], 20.2%. Also, the mortality at 500 µg/mL in test [6] came out at 41.4%. Moreover, in [8], the Activity is listed as -12.5%.

For the molecule `Cn1nc(C(F)(F)F)c(/C=N/OCc2cnc(Cl)s2)c1Sc1ccccc1`, the inhibition of growth at 50 µg/mL in [1] came to 40.8%; in test [2] it was 9.7%; in [4] it was 29.5%; in [7], 43.5%; in test [9] it was 12.7%. Moreover, the mortality at 200 µg/mL in [3] was determined as 14.4%; in [5] it was 83.4%. Besides, the mortality at 500 µg/mL in test [6] stood at 92.2%. In addition, the Activity in [8] turned out to be 21.8%.

Regarding `Cn1nc(C(F)(F)F)c(/C=N/OCc2cnc(Cl)s2)c1Oc1cccc(Cl)c1`, the inhibition of growth at 50 µg/mL was 26.7% in [1]; 43.1% in [2]; 21.7% in test [4]; 22.9% in test [7]; 55.3% in test [9]. The mortality at 200 µg/mL in [3] turned out to be 7.4%; in test [5], 61.2%. Moreover, in test [6], the mortality at 500 µg/mL was 70.4%. The Activity in test [8] was 14.2%.

Regarding `Cn1nc(C(F)(F)F)c(/C=N/OCc2cnc(Cl)s2)c1Oc1ccc(C(C)(C)C)cc1`, the inhibition of growth at 50 µg/mL in [1] came out at 12.5%; in [2], 18.1%; in [4], 22.1%; in test [7] it was 24.8%. Also, the mortality entry in test [3] is “inactive”. The mortality at 200 µg/mL in test [5] was 73.3%. For the same molecule, the mortality at 500 µg/mL in test [6] amounted to 89.4%. In addition, the Activity in test [8] was 72.7%. In test [9], the “growth inhibition (GI)” value is “inactive”.

Turning to `CC(C)(C)C(=O)C(Oc1ccc(Cl)cc1)n1cncn1` (stereo not drawn) [TRIADIMEFON], the inhibition of growth at 50 µg/mL in test [1] stood at 72.6%; in test [2], 81.5%; in [4], 86.7%; in test [7], 66.1%; in [9], 73.4%. Besides, the Activity in test [8] is on record as 50.2%.

As for `COc1ccc(Oc2c(/C=N/OCc3cnc(Cl)s3)c(C(F)(F)F)nn2C)cc1`, the “growth inhibition (GI)” value in test [1] was “inactive”. The inhibition of growth at 50 µg/mL in test [2] worked out at 12.3%; in test [4] it was 46.5%; in [7], 14.6%; in [9], 22.6%. In addition, the mortality at 200 µg/mL in [3] was determined as 13.4%; in test [5] it was 83.4%. In addition, the mortality at 500 µg/mL in test [6] stood at 92.2%. Also, in [8], the Activity was 30.8%.

In the case of `Cc1ccc(Oc2c(/C=N/OCc3cnc(Cl)s3)c(C(F)(F)F)nn2C)cc1`, the inhibition of growth at 50 µg/mL came to 23.8% in test [1]; 15.7% in [2]; 21% in test [4]; 34.6% in test [7]; 5.9% in test [9]. The mortality at 200 µg/mL was 3.4% in [3] and 85.4% in test [5]. In test [6], the mortality at 500 µg/mL is 95.3%. Further, the Activity in [8] came out at 43.6%.

Take `Cc1nn(C)c(Oc2ccccc2)c1/C=N/OCc1ccc(C(=O)OC(C)(C)C)cc1` [FENPYROXYMATE]: the inhibition of growth at 50 µg/mL in [1] was determined as 5.2%; in [2], 14.5%; in test [4] it was 6.7%; in test [7], 8.3%; in [9], 12.5%. For the same molecule, the mortality at 200 µg/mL in [3] stood at 99.7%; in test [5], 12.4%. In addition, the mortality at 500 µg/mL in test [6] was 18.4%. Moreover, the Activity in [8] was found to be 10.6%.

For orientation: mortality means the share of the test organisms that died.
